Source: ChEMBL document CHEMBL4130515, “Identification of Privileged Antichlamydial Natural Products by a Ligand-Based Strategy” (J Nat Prod, 2017)
In brackets after ≈: the same amount, converted by molar mass. Counter-ions that a name gives are not always drawn.

How the values were obtained:
[1] = tested on: Chlamydia pneumoniae; assay: Antichlamydial activity against Chlamydia pneumoniae K7 infected in HL cells assessed as chlamydial inhibition at 50 uM after 70 hrs by fluorescent microscopic analysis; type: functional
Summary of the method: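 Confluent HL cells infected with C. pneumoniae K7 at MOI 0.3 in medium with 1 μg/mL cycloheximide, centrifuged 500 rpm 1 h, then held at 37 °C for 1 h. At 2 h, compound added at 50 μM or DMSO vehicle. After 70 h at 37 °C, inclusions stained and counted in four fields per coverslip under a fluorescence microscope (20×). Inhibition % is relative to mean vehicle counts.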

[2] = Cytotoxicity against human HL cells assessed as cell viability at 50 uM after 72 hrs by resazurin dye based fluorescence assay relative to control; conditions: HL cells, read-out: Activity
Summary of the method: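 HL cells grown overnight to confluence, then exposed to compound at 50 μM for 72 h at 37 °C, four parallel replicates. Read-out after 2 h with 20 μM resazurin in PBS, fluorescence at 570/590 nm (ex/em). Viability % is relative to cells in 0.25% DMSO medium. Usnic acid 50 μM as positive control.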

[3] = tested on: Chlamydia pneumoniae; assay: Antichlamydial activity against Chlamydia pneumoniae K7 infected in HL cells after 70 hrs by fluorescent microscopic analysis; type: functional, organism-based; conditions: for IC50: K7, HL, 70 h; for MIC90: K7, 70 h
Summary of the method: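 HL cells grown to confluence, infected with C. pneumoniae K7 at MOI 0.3 in medium with 1 μg/mL cycloheximide, centrifuged 500 rpm 1 h, then 37 °C 1 h. At 2 h, inoculum replaced by cycloheximide medium with compound at 12 concentrations from 1 nM to 100 μM. Incubated 70 h at 37 °C, stained, and inclusions counted by fluorescence microscopy. Three runs; IC50 from variable-slope sigmoidal fit. Azithromycin 20 nM as positive control.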

SMILES	inhibition at 50 µM [1]	viability at 72 h, 50 µM [2]	IC50 [3]	MIC90 [3]
CC(=O)N[C@H]1CN2CC[C@H](O)[C@@H]2[C@@H](O)[C@@H]1O	59.8%	86.6%	67.2 µM	
CCOC(=O)Oc1c(OC)cc(C(=O)O[C@H]2C[C@H]3CN4CCc5c([nH]c6cc(OC)ccc56)[C@@H]4C[C@H]3[C@@H](C(=O)OC)[C@@H]2OC)cc1OC		67.6%		
C[C@@H]1C[C@H]2CC[C@H](O2)[C@H](C)C(=O)O[C@@H](C)C[C@@H]2CC[C@@H](O2)[C@@H](C)C(=O)O[C@H](C)C[C@H]2CC[C@H](O2)[C@H](C)C(=O)O[C@@H](C)C[C@@H]2CC[C@@H](O2)[C@@H](C)C(=O)O1		23.7%		
C=C[C@](C)(O)CC[C@H]1C(=C)CC[C@H]2C(C)(C)CCC[C@]12C	60%	88.6%	35.5 µM	
CCC1=CC2CN3CCc4c([nH]c5ccccc45)[C@@](C(=O)OC)(C2)C13	68.1%	88.9%	52.6 µM	
COc1c(O)c2c(=O)cc(OC)c3c4c(OC)cc(=O)c5c(O)c(OC)c6c(c(c1CC(C)(O)C6C(C)=O)c23)c54 (configuration not stated)		-0.3%		
O=c1cc(-c2ccccc2)oc2cc(O)ccc12 [7-HYDROXYFLAVONE]		71.1%		
O=C1c2c(O)cc(O)cc2O[C@H](c2ccc(O)c(O)c2)[C@H]1O [(+)-TAXIFOLIN]	13.4%	95.2%		
C=C1CC[C@H]2O[C@]2(C)CC[C@@H]2[C@@H]1CC2(C)C [(-)-CARYOPHYLLENE OXIDE]	35.7%	107%		
Oc1cc(O)c2c(c1)O[C@H](c1ccc(O)c(O)c1)[C@H](O)C2 [(-)-EPICATECHIN]	41.7%	93.4%		
C[C@@]1(CO)[C@H](O)CC[C@@]2(C)[C@H]1CC[C@H]1C[C@@H]3C[C@@]12CC[C@]3(O)CO [APHIDICOLIN]	-3.8%	92.3%		
O=c1cc(-c2ccc(O)cc2)oc2cc(O[C@@H]3O[C@H](CO)[C@@H](O)[C@H](O)[C@H]3O)cc(O)c12 [APIGETRIN]		48.1%		
c1cc2c(cc1[C@H]1OC[C@H]3[C@@H]1CO[C@H]3c1ccc3c(c1)OCO3)OCO2 [ASARININ]		57.1%		
CC(=O)O[C@H]1C(=O)[C@@]2(C)[C@H]([C@H](OC(=O)c3ccccc3)[C@]3(O)C[C@H](O)C(C)=C1C3(C)C)[C@]1(OC(C)=O)CO[C@@H]1C[C@@H]2O [BACCATIN III]		34.6%		
O=C(/C=C/c1ccc(O)c(O)c1)OCCc1ccccc1 [CAFFEIC ACID PHENETHYL ESTER]		46%		
C/C=C(/C)C(=O)O[C@H]1CC[C@@]2(C)[C@@H]3CC[C@H]4[C@]5(O)C[C@H](O)[C@@]6(O)[C@@H](CN7C[C@@H](C)CC[C@H]7[C@@]6(C)O)[C@]5(O)C[C@@]42O[C@]13O [CEVADINE]	39%	98.6%		
CO[C@H]1[C@@H](O)[C@@H](C)O[C@H](O[C@H]2[C@H](Oc3cccc4c(O)c5c(=O)oc6ccc(C)c7c(=O)oc(c34)c5c67)O[C@H](C)[C@H](O)[C@@H]2O)[C@@H]1O [CHARTREUSIN]		4%		
CC(=O)O[C@H]1[C@H]2O[C@]23[C@@H]2CC[C@@H]4C[C@@H](O)CC[C@]4(C)[C@H]2CC[C@]3(C)[C@H]1c1ccc(=O)oc1 [CINOBUFAGIN]		0.2%		
COc1ccc(C(=O)OC2C[C@H]3CC[C@H](C2)N3C)cc1OC (some centres not stated) [CONVOLVAMINE HYDROCHLORIDE]	21.1%	78.8%		
O=c1oc2cc(O)ccc2c2oc3cc(O)ccc3c12 [COUMESTROL]	0%	96.3%		
C[C@@H]1C[C@@H]([C@H](O)CC2CC(=O)NC(=O)C2)C(=O)[C@@H](C)C1 [CYCLOHEXIMIDE]		66.4%		
COc1cc2c(cc1OC)[C@@H]1C(=O)c3ccc4c(c3O[C@@H]1CO2)C=CC(C)(C)O4 [DEGUELIN]		21.6%		
CC1=CC(=O)C2=C(C)CC[C@@H]3[C@H](OC(=O)[C@H]3C)[C@@H]12 [DESACETOXYMATRICARIN]	30.1%	93.9%		
COc1cc(/C=C/c2ccccc2)oc(=O)c1 [DESMETHOXYYANGONIN]	35.7%	89.8%		
C[C@H]1O[C@@H](O[C@H]2[C@@H](O)C[C@H](O[C@H]3[C@@H](O)C[C@H](O[C@H]4CC[C@@]5(C)[C@H](CC[C@@H]6[C@@H]5CC[C@]5(C)[C@@H](C7=CC(=O)OC7)CC[C@]65O)C4)O[C@@H]3C)O[C@@H]2C)C[C@H](O)[C@@H]1O [DIGITOXIN]		0.1%		
CC(C)[C@@]1(NC(=O)[C@@H]2C[C@@H]3c4cccc5[nH]cc(c45)C[C@H]3N(C)C2)O[C@@]2(O)[C@@H]3CCCN3C(=O)[C@H](Cc3ccccc3)N2C1=O [DIHYDROERGOCRISTINE MESYLATE]		2.7%		

SMILES	inhibition at 50 µM [1]	viability at 72 h, 50 µM [2]	IC50 [3]	MIC90 [3]
CC(C)=CCC[C@](C)(O)[C@H]1CC[C@]2(C)[C@@H]1CC[C@@H]1[C@@]3(C)CCC(=O)C(C)(C)[C@@H]3CC[C@]12C [DIPTEROCARPOL]		32.1%		
C[C@@H]1O[C@@H](OC[C@H]2O[C@@H](Oc3cc(O)c4c(c3)O[C@H](c3ccc(O)c(O)c3)CC4=O)[C@H](O)[C@@H](O)[C@@H]2O)[C@H](O)[C@H](O)[C@H]1O [ERIOCITRIN]	8.6%	75.2%		
O=C1C[C@@H](c2ccc(O)c(O)c2)Oc2c1ccc(O[C@@H]1O[C@H](CO)[C@@H](O)[C@H](O)[C@H]1O)c2O [FLAVANOMAREIN]	22.1%	82.6%		
Cc1cc2c(C(C)C)c(O)c(O)c(C=O)c2c(O)c1-c1c(C)cc2c(C(C)C)c(O)c(O)c(C=O)c2c1O [GOSSYPOL]		0.1%		
Cn1c(-c2ccc3c(c2)OCO3)cc(=O)c2ccccc21 [GRAVEOLINE]	5.3%	100%		
COc1ccc2c(c1)[nH]c1c(C)nccc12 [HARMINE HYDROCHLORIDE]	26%	87.3%		
COc1ccc([C@@H]2CC(=O)c3c(O)cc(O[C@@H]4O[C@H](CO[C@@H]5O[C@@H](C)[C@H](O)[C@@H](O)[C@H]5O)[C@@H](O)[C@H](O)[C@H]4O)cc3O2)cc1O [HESPERIDIN]	26.8%	101%		
C=CCc1ccc(O)c(-c2ccc(O)c(CC=C)c2)c1 [HONOKIOL]		8.8%		
O=C1Nc2ccccc2/C1=C1/Nc2ccccc2C1=O [INDIRUBIN]	2%	92.5%		
O=c1c(O[C@@H]2O[C@H](CO)[C@@H](O)[C@H](O)[C@H]2O)c(-c2ccc(O)c(O)c2)oc2cc(O)cc(O)c12 [ISOQUERCETIN]	38%	95.8%		
CC1=C2C(=O)[C@H]3[C@@H](CC=C4C[C@@H](O)CC[C@@]43C)[C@@H]2CC[C@]12O[C@@H]1C[C@H](C)CN[C@H]1[C@H]2C [JERVINE]	74.8%	89.3%	25.6 µM	
CN1CCc2cc(O)c(O)cc2C1Cc1ccc(O)c(O)c1 (configuration not stated) [LAUDANOSOLINE HYDROBROMIDE]		72.8%		
OC[C@@H]1CCCN2CCCC[C@H]12 [LUPININE]	28.2%	98.7%		
COc1c(C)c2c(c(O)c1C/C=C(\C)CCC(=O)O)C(=O)OC2 [MYCOPHENOLIC ACID]	98%	86.6%	0.31 µM	1 µM (≈ 0.32 µg/mL)
CCn1cc(C(=O)O)c(=O)c2ccc(C)nc21 [NALIDIXIC ACID]		15.8%		
C[C@@H]1C/C=C/C=C/C=C/C=C/[C@H](O[C@@H]2O[C@H](C)[C@@H](O)[C@H](N)[C@@H]2O)C[C@@H]2O[C@](O)(C[C@@H](O)C[C@H]3O[C@@H]3/C=C/C(=O)O1)C[C@H](O)[C@H]2C(=O)O [NATAMYCIN]		67.1%		
CC1COc2c(N3CCN(C)CC3)c(F)cc3c(=O)c(C(=O)O)cn1c23 (configuration not stated) [OFLOXACIN]				1.38 µM (≈ 0.499 µg/mL)
CC1(C)CC[C@]2(C(=O)O)CC[C@]3(C)C(=CC[C@@H]4[C@@]5(C)CC[C@H](O)C(C)(C)[C@@H]5CC[C@]43C)[C@@H]2C1 [OLEANOLIC_ACID]		36.3%		
C=C1C(=O)[C@]23[C@H](O)[C@H]1CC[C@H]2[C@@]12CO[C@]3(O)[C@@H](O)[C@@H]1C(C)(C)CC[C@@H]2O [ORIDONIN]		0%		
C[C@]1(C(=O)O)CCC[C@]2(C)c3cc(O)ccc3CC[C@@H]12 [PODOCARIC ACID]		27.9%		
CCCCC[C@H](O)/C=C/C1=C(CCCCCCC(=O)O)C(=O)CC1 [PROSTAGLANDIN B1]	39.8%	109%		
C[C@@H]1C[C@H]2O[C@@H]2/C=C\C=C\C(=O)Cc2c(Cl)c(O)cc(O)c2C(=O)O1 [RADICICOL]		0.6%		
CN1CCc2cc3c(c4c2[C@H]1Cc1ccccc1-4)OCO3 [REMERINE HYDROCHLORIDE]		45.2%		
c1ccc2c3c([nH]c2c1)CNCC3 [TRYPTOLINE]	4.9%	84.8%		
O[C@H]1CCN2Cc3ccccc3N=C12 [VASICINE]	-1.4%	102%		
